From ChEMBL document CHEMBL3861962 (Eur J Med Chem, 2016)

Assays:
[1] = target: T1, Endothelin-1 receptor (Homo sapiens) (UniProt P25101); test: Antagonist activity at ETA receptor in human SKNMC cells assessed as inhibition of endothelin-1-mediated Ca2+ mobilization at 1 nM by fluorimetric method relative to control; type: functional, cell-based; details: SK-N-MC
T1 sequence (whole entry): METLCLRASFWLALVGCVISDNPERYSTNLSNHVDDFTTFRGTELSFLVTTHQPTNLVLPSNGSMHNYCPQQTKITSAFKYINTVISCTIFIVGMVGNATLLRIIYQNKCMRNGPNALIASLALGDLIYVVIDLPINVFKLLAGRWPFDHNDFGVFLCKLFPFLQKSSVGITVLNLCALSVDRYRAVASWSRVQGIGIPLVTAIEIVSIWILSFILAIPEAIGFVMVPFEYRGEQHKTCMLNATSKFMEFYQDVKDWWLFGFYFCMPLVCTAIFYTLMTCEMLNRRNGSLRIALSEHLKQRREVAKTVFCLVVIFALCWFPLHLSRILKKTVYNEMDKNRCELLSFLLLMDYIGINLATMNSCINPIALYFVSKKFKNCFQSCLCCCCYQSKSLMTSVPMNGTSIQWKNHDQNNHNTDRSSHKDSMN
Procedure, shortened: (§1)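 ETA functional assay run by Cerep in human neuroblastoma SK-N-MC cells at 22 °C with fluorimetric read-out. Test solutions were 1, 10, 100 and 1000 nM. Agonist response is given as % of the control response to 100 nM endothelin-1. For antagonist mode, inhibition is given as % of the control endothelin-1 agonist response, with BQ-123 as reference antagonist.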

[2] = target: T1, Endothelin-1 receptor (Homo sapiens); test: Antagonist activity at ETA receptor in human SKNMC cells assessed as inhibition of endothelin-1-mediated Ca2+ mobilization at 100 nM by fluorimetric method relative to control; type: functional, cell-based; details: SK-N-MC; procedure, shortened: as §1
[3] = target: T2, Endothelin receptor type B (Homo sapiens) (UniProt P24530); test: Antagonist activity at human recombinant ETB expressed in CHOK1 cells assessed as inhibition of endothelin-1-mediated Ca2+ mobilization at 1 nM by fluorimetric method relative to control; type: functional, cell-based; details: CHO-K1
T2 sequence (whole entry): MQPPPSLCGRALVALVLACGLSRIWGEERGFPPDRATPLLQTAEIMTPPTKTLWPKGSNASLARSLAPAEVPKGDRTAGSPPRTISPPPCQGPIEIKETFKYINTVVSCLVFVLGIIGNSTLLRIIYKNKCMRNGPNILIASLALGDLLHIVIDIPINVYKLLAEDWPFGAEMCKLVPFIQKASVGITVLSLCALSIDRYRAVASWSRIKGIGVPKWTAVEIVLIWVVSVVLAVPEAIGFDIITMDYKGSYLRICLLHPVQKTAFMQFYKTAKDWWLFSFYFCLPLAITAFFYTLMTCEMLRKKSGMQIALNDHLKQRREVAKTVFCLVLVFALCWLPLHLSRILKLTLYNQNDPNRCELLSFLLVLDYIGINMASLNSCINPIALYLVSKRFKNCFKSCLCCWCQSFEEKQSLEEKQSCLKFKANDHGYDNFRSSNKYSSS
Procedure, shortened: as §1, with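 “ETB” for “ETA”, “recombinant CHO-k1” for “neuroblastoma SK-N-MC”, “BQ-788” for “BQ-123”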

[4] = Retention time of the compound; type: physicochemical
[5] = target: T1, Endothelin-1 receptor (Homo sapiens); test: Agonist activity at ETA receptor in human SKNMC cells assessed as induction of Ca2+ mobilization at 10 nM by fluorimetric method relative to control; type: functional, cell-based; details: SK-N-MC; procedure, shortened: as §1
[6] = target: T1, Endothelin-1 receptor (Homo sapiens); test: Agonist activity at ETA receptor in human SKNMC cells assessed as induction of Ca2+ mobilization at 100 nM by fluorimetric method relative to control; type: functional, cell-based; details: SK-N-MC; procedure, shortened: as §1
[7] = Metabolic stability in human liver microsomes assessed as parent compound remaining at 5 uM in presence of NADPH after 30 mins by LC-MS/MS analysis; type: ADME; details: read-out: Stability
Procedure, shortened: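 Pooled human liver microsomes in 100 mM potassium phosphate, pH 7.4, with test compound at 5 μM final. Reaction started with 1 mM NADPH (final) and run at 37 °C in a shaking water bath for 0, 15 and 30 min. Stopped with an equal volume of ice-cold acetonitrile containing 0.6 μM labetalol as internal standard. Protein was spun out and the supernatant analysed by LC-MS/MS. Blank had no compound.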

[8] = target: T2, Endothelin receptor type B (Homo sapiens); test: Antagonist activity at human recombinant ETB expressed in CHOK1 cells assessed as inhibition of endothelin-1-mediated Ca2+ mobilization at 10 nM by fluorimetric method relative to control; type: functional, cell-based; details: CHO-K1
Procedure, shortened: as §1, with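 “ETB” for “ETA”, “recombinant CHO-k1” for “neuroblastoma SK-N-MC”, “BQ-788” for “BQ-123”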

[9] = target: T2, Endothelin receptor type B (Homo sapiens); test: Agonist activity at human recombinant ETB receptor expressed in CHOK1 cells assessed as induction of Ca2+ mobilization at 10 nM by fluorimetric method relative to control; type: functional, cell-based; details: CHO-K1
Procedure, shortened: as §1, with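 “ETB” for “ETA”, “recombinant CHO-k1” for “neuroblastoma SK-N-MC”, “BQ-788” for “BQ-123”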

[10] = target: Cytochrome P450 3A4 (Homo sapiens, UniProt P08684); test: Drug metabolism assessed as human recombinant CYP3A4-mediated metabolite formation by measuring parent compound remaining at 5 uM in presence of NADPH after 30 mins by LC-MS/MS analysis; type: ADME; details: recombinant enzyme, 0.5 h
Cytochrome P450 3A4, sequence (P08684 whole entry): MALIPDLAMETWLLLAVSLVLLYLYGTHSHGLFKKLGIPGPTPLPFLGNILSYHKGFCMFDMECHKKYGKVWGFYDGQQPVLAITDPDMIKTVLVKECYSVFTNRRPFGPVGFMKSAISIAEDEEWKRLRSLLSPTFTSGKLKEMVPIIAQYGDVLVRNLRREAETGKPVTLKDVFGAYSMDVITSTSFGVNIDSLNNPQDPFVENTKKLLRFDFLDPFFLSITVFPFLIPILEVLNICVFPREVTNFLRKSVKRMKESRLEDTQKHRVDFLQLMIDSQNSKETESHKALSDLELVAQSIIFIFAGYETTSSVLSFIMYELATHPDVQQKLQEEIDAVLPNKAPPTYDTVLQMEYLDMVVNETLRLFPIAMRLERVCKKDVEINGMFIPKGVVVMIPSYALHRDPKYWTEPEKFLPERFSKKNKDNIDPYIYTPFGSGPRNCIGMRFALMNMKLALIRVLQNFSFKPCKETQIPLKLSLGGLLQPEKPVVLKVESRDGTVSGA
Procedure, shortened: (§2)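 Substrate at 5 μM final in 100 mM potassium phosphate, pH 7.4, incubated with human liver microsomes or baculovirus-expressed recombinant CYP3A4, 2D6 or 2C9. Reaction started with 1 mM NADPH and run 0, 15 and 30 min at 37 °C. Stopped with ice-cold acetonitrile containing labetalol internal standard, then centrifuged. Supernatant analysed by LC-MS/MS on a C18 column at 40 °C. Blank was enzyme without substrate.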

[11] = target: T1, Endothelin-1 receptor (Homo sapiens); test: Antagonist activity at ETA receptor in human SKNMC cells assessed as inhibition of endothelin-1-mediated Ca2+ mobilization at 10 nM by fluorimetric method relative to control; type: functional, cell-based; details: SK-N-MC; procedure, shortened: as §1
[12] = target: T2, Endothelin receptor type B (Homo sapiens); test: Agonist activity at human recombinant ETB receptor expressed in CHOK1 cells assessed as induction of Ca2+ mobilization at 100 nM by fluorimetric method relative to control; type: functional, cell-based; details: CHO-K1
Procedure, shortened: as §1, with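 “ETB” for “ETA”, “recombinant CHO-k1” for “neuroblastoma SK-N-MC”, “BQ-788” for “BQ-123”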

[13] = target: T2, Endothelin receptor type B (Homo sapiens); test: Agonist activity at human recombinant ETB receptor expressed in CHOK1 cells assessed as induction of Ca2+ mobilization at 1 nM by fluorimetric method relative to control; type: functional, cell-based; details: CHO-K1
Procedure, shortened: as §1, with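 “ETB” for “ETA”, “recombinant CHO-k1” for “neuroblastoma SK-N-MC”, “BQ-788” for “BQ-123”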

[14] = target: T1, Endothelin-1 receptor (Homo sapiens); test: Agonist activity at ETA receptor in human SKNMC cells assessed as induction of Ca2+ mobilization at 1 nM by fluorimetric method relative to control; type: functional, cell-based; details: SK-N-MC; procedure, shortened: as §1
[15] = target: Cytochrome P450 2C9 (Homo sapiens, UniProt P11712); test: Drug metabolism assessed as human recombinant CYP2C9-mediated metabolite formation by measuring parent compound remaining at 5 uM in presence of NADPH after 30 mins by LC-MS/MS analysis; type: ADME; details: recombinant enzyme, 0.5 h; procedure, shortened: as §2
Cytochrome P450 2C9, sequence (P11712 whole entry): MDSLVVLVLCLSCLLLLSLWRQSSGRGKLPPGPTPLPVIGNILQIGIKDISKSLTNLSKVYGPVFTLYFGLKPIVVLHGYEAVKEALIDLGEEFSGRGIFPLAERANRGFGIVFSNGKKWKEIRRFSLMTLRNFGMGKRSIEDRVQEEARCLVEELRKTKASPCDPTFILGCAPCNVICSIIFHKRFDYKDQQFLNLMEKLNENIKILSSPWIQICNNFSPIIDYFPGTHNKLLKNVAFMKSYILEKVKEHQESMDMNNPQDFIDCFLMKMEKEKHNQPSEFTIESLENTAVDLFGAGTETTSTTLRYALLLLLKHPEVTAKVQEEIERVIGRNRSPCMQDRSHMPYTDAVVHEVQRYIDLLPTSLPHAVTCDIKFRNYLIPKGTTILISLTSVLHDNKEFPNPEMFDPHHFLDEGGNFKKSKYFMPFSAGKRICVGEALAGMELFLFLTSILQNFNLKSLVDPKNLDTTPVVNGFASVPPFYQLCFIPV

[16] = Cytotoxicity against CHOK1 cells assessed as decrease in cell viability after 24 hrs by MTT assay; type: toxicity, cell-based, Cricetulus griseus; details: Chinese hamster, CHO-K1 cells
Procedure, shortened: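 CHO-k1 cells grown in phenol-red-free DMEM/F-12 with 10% FBS, seeded at 20,000 cells/well and allowed to attach overnight. Exposure was 24 h to 0.1–200 μM, with DMSO as vehicle control. MTT at 1 mg/mL for 3 h at 37 °C, formazan dissolved in DMSO, absorbance read at 570 nm. Data given as % OD of vehicle control; IC50 taken from dose–response curve fits.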

COc1ccccc1Oc1c(NS(=O)(=O)c2ccc(C(F)(C(F)(F)F)C(F)(F)F)cc2)nc(-c2ncccn2)nc1OCCO
inhibition [1]: -5% | inhibition [2]: 55% | inhibition [3]: -5% | Retention_time [4]: 5.6 min | Activity [5]: -1% | Activity [6]: -1% | remaining at 0.5 h, 5 µM [7]: 99% | inhibition [8]: 16% | Activity [9]: -1% | Stability [10]: 16.3% | inhibition [11]: 20% | Activity [12]: -1% | Activity [13]: 0% | Activity [14]: 0% | Stability [15]: 100% | IC50 at 24 h [16]: 159 µM

COc1ccccc1Oc1c(NS(=O)(=O)c2ccc(C(OC)(C(F)(F)F)C(F)(F)F)cc2)nc(-c2ncccn2)nc1OCCO
inhibition [1]: -1% | inhibition [2]: 26% | inhibition [3]: 4% | Retention_time [4]: 5.48 min | Activity [5]: 0% | Activity [6]: 0% | remaining at 0.5 h, 5 µM [7]: 73.9% | inhibition [8]: 5% | Activity [9]: 0% | Stability [10]: 19.2% | inhibition [11]: 13% | Activity [12]: 0% | Activity [13]: 0% | Activity [14]: 0% | Stability [15]: 100% | IC50 at 24 h [16]: 153 µM
